ChEMBL document CHEMBL4138152, “Exploring the tetrahydroisoquinoline thiohydantoin scaffold blockade the androgen receptor as potent anti-prostate cancer agents” (Eur J Med Chem, 2018)
Blank lines part the entries; values can stand above or below the molecule they belong to. Activity calls are given as the source filed them. The calls are words filed in the database; no cut-off is given here.

Columns and labels:
LNCaP = experiment: Antiproliferative activity against human LNCAP cells after 3 days by MTT assay; type: functional, cell-based; details: 72 h
Procedure, shortened: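 LNCaP cells kept in RPMI-1640 with 10% FBS, 37 °C, 5% CO2. Seeded at 10,000 cells/well and left 24 h. Serial dilutions of compound or DMSO added, then 3 d incubation. MTT (5 mg/mL) added for 4 h, crystals dissolved in DMSO, absorbance read at 492 nm. Triplicate or more; IC50 reported as mean.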

[1] = target: T1, Androgen receptor (Homo sapiens) (UniProt P10275); details: at 10 µM
T1 sequence (whole entry): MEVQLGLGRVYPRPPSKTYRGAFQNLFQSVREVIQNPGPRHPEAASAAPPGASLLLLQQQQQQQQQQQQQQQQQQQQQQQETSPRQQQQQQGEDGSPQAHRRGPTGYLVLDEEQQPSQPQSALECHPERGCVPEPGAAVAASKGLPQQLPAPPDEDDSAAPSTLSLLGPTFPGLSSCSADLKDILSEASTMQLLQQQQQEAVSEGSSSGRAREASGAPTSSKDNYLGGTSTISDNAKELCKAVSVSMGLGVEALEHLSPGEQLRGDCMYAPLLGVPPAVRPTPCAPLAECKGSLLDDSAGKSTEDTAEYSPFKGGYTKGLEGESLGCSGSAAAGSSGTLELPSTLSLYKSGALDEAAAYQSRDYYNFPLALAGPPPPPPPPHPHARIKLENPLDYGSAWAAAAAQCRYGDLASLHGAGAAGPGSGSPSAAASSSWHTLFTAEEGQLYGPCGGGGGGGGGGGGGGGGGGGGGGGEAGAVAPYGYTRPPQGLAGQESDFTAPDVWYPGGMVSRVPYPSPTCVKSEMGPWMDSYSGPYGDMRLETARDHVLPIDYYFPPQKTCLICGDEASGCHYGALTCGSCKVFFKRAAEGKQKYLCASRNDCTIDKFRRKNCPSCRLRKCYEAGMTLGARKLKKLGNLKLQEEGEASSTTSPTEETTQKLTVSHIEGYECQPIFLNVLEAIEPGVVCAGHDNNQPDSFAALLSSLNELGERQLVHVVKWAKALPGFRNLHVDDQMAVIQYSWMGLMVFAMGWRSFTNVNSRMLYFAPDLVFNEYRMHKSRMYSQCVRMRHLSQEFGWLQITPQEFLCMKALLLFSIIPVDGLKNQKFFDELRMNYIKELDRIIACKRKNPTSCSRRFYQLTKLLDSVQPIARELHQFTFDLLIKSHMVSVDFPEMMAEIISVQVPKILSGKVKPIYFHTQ

DU-145 = experiment: Antiproliferative activity against human DU145 cells after 3 days by MTT assay; type: functional, cell-based; details: DU-145, 72 h
Procedure, shortened: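 DU145 cells kept in RPMI-1640 with 10% FBS, 37 °C, 5% CO2. Seeded at 7,000 cells/well and left 24 h. Serial dilutions of compound or DMSO added, then 3 d incubation. MTT (5 mg/mL) added for 4 h, formazan dissolved in DMSO, absorbance read at 492 nm. Triplicate or more; IC50 reported as mean.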

[2] = Clearance in rat administered via gavage by HPLC-MS/MS method; type: ADME, organism-based; details: in vivo, po
Procedure, shortened: (§1)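 Rats 180–220 g, n = 3 per group; compound dissolved in water, single gavage dose of 5.0 mg/kg. Plasma quantified by HPLC-MS/MS. Parameters derived from mean plasma concentration by noncompartmental analysis.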

[3] = AUC (0 to t) in rat administered via gavage by HPLC-MS/MS method; type: ADME, organism-based; details: in vivo, po; procedure, shortened: as §1
[4] = Tmax in rat administered via gavage by HPLC-MS/MS method; type: ADME, organism-based; details: in vivo, po; procedure, shortened: as §1
Androgen receptor = target: T2, Androgen receptor (Homo sapiens, UniProt P10275); type: cell-based
T2 sequence (P10275 whole entry): T1 sequence (whole entry)

[5] = Elimination half life in rat administered via gavage by HPLC-MS/MS method; type: ADME, organism-based; details: in vivo, po, read-out: beta t1/2 (converted); procedure, shortened: as §1
[6] = Cmax in rat administered via gavage by HPLC-MS/MS method; type: ADME, organism-based; details: in vivo, po; procedure, shortened: as §1
[7] = target: T1, Androgen receptor (Homo sapiens); details: at 10 µM; remark: listed apart in the source

Structure (SMILES): N#Cc1ccc(N2C(=O)C3Cc4cc([N+](=O)[O-])ccc4CN3C2=S)cc1C(F)(F)F (stereo unspecified)
- IC50 (LNCaP): 56.4 µM
- inhibition [1]: inactive
- IC50 (DU-145): > 200 µM

Structure (SMILES): CC(=O)Nc1ccc2c(c1)CN1C(=S)N(c3ccc(C#N)c(C(F)(F)F)c3)C(=O)C1C2 (stereo unspecified)
- IC50 (LNCaP): 83.8 µM
- inhibition [1]: 25%
- IC50 (DU-145): > 200 µM

Structure (SMILES): N#Cc1ccc(N2C(=O)C3Cc4ccccc4CN3C2=S)cc1F (stereo unspecified)
- IC50 (LNCaP): 70.3 µM
- inhibition [1]: inactive
- IC50 (DU-145): 37.1 µM

Structure (SMILES): COc1ccc2c(c1)CN1C(=S)N(c3ccc(C#N)c(C(F)(F)F)c3)C(=O)C1C2 (stereo unspecified)
- IC50 (LNCaP): 100 µM
- inhibition [1]: inactive
- IC50 (DU-145): 60.4 µM

Structure (SMILES): CNC(=O)c1cc2c(cc1F)CC1C(=O)N(c3ccc(C#N)c(F)c3)C(=S)N1C2 (stereo unspecified)
- IC50 (LNCaP): 116 µM
- inhibition [1]: 26.7%
- IC50 (DU-145): 85.4 µM

Structure (SMILES): CNC(=O)c1cc2c(cc1F)CC1C(=O)N(c3ccc(C#N)c(C(F)(F)F)c3)C(=S)N1C2 (stereo unspecified)
- IC50 (LNCaP): 28.1 µM
- inhibition [1]: 47.1%
- IC50 (DU-145): > 200 µM

Structure (SMILES): COc1c(Br)cc2c(c1Br)CN1C(=S)N(c3ccc(C#N)c(C(F)(F)F)c3)C(=O)C1C2 (stereo unspecified)
- IC50 (LNCaP): 19.1 µM
- inhibition [1]: 4.6%
- IC50 (DU-145): 33.8 µM

Structure (SMILES): N#Cc1ccc(N2C(=O)C3Cc4ccc([N+](=O)[O-])cc4CN3C2=S)cc1C(F)(F)F (stereo unspecified)
- IC50 (LNCaP): 43 µM
- inhibition [1]: 59.8%
- IC50 (DU-145): > 200 µM

Structure (SMILES): CCCC(=O)Nc1ccc2c(c1)CN1C(=S)N(c3ccc(C#N)c(C(F)(F)F)c3)C(=O)C1C2 (stereo unspecified)
- IC50 (LNCaP): 10.8 µM
- inhibition [1]: 45.5%
- IC50 (DU-145): > 200 µM

Structure (SMILES): CCCCS(=O)(=O)Nc1ccc2c(c1)CN1C(=S)N(c3ccc(C#N)c(C(F)(F)F)c3)C(=O)C1C2 (stereo unspecified)
- IC50 (LNCaP): 3.12 µM
- inhibition [1]: 29.5%
- IC50 (DU-145): > 200 µM

Structure (SMILES): N#Cc1ccc(N2C(=O)C3Cc4ccc(OC5CCCCC5)cc4CN3C2=S)cc1C(F)(F)F (stereo unspecified)
- IC50 (LNCaP): 8.5 µM
- inhibition [1]: 61.6%
- IC50 (DU-145): 98.1 µM

Structure (SMILES): N#Cc1ccc(N2C(=O)C3Cc4cc(Cl)c(O)c(Cl)c4CN3C2=S)cc1C(F)(F)F (stereo unspecified)
- IC50 (LNCaP): 14 µM
- inhibition [1]: 36%
- IC50 (DU-145): 17.1 µM

Structure (SMILES): CC(C)Oc1ccc2c(c1)CN1C(=S)N(c3ccc(C#N)c(C(F)(F)F)c3)C(=O)C1C2 (stereo unspecified)
- IC50 (LNCaP): 8.6 µM
- inhibition [1]: 45.4%
- IC50 (DU-145): 91.6 µM

Structure (SMILES): N#Cc1ccc(N2C(=O)C3Cc4ccc(O)cc4CN3C2=S)cc1C(F)(F)F (stereo unspecified)
- IC50 (LNCaP): 50.7 µM
- inhibition [1]: 85.7%
- IC50 (DU-145): > 200 µM

Structure (SMILES): N#Cc1ccc(N2C(=O)C3Cc4ccccc4N3C2=S)cc1C(F)(F)F (stereo unspecified)
- CL/F [2]: 26.5 mL/min/kg
- IC50 (LNCaP): 15.3 µM
- AUC(0-t) [3]: 2860 ng·h/mL
- Tmax [4]: 2 h
- IC50 (Androgen receptor): 18.7 µM
- half-life [5]: 10.4 h
- Cmax [6]: 452 ng/mL

Structure (SMILES): N#Cc1ccc(N2C(=O)C3Cc4ccc(N)cc4CN3C2=S)cc1C(F)(F)F (stereo unspecified)
- IC50 (LNCaP): 18.9 µM
- inhibition [1]: 37.8%
- IC50 (DU-145): 89.7 µM

Structure (SMILES): CCC(=O)Nc1ccc2c(c1)CN1C(=S)N(c3ccc(C#N)c(C(F)(F)F)c3)C(=O)C1C2 (stereo unspecified)
- IC50 (LNCaP): 19.5 µM
- inhibition [1]: 4.5%
- IC50 (DU-145): > 200 µM

- IC50 (LNCaP): 12.5 µM
- IC50 (DU-145): 46.1 µM
Structure (SMILES): CNC(=O)c1ccc(N2C(=S)N(c3ccc(C#N)c(C(F)(F)F)c3)C(=O)C2(C)C)cc1F [ENZALUTAMIDE]

Structure (SMILES): CC12Cc3ccccc3CN1C(=S)N(c1ccc(C#N)c(C(F)(F)F)c1)C2=O (stereo unspecified)
- IC50 (LNCaP): 65.3 µM
- inhibition [1]: 26.2%
- IC50 (DU-145): > 200 µM

Structure (SMILES): CCOC(=O)CCCOc1ccc2c(c1)CN1C(=S)N(c3ccc(C#N)c(C(F)(F)F)c3)C(=O)C1C2 (stereo unspecified)
- IC50 (LNCaP): 18.8 µM
- inhibition [1]: 43.9%
- IC50 (DU-145): 15.4 µM

Structure (SMILES): N#Cc1ccc(N2C(=O)C3Cc4cc(N)ccc4CN3C2=S)cc1C(F)(F)F (stereo unspecified)
- IC50 (LNCaP): 73 µM
- inhibition [1]: 14.2%
- IC50 (DU-145): > 200 µM

Structure (SMILES): N#Cc1ccc(N2C(=O)C3Cc4cc(Br)c(O)c(Br)c4CN3C2=S)cc1C(F)(F)F (stereo unspecified)
- IC50 (LNCaP): 11.1 µM
- inhibition [1]: 6.1%
- IC50 (DU-145): 11.4 µM

Structure (SMILES): CC(C)(C)C(=O)Nc1ccc2c(c1)CN1C(=S)N(c3ccc(C#N)c(C(F)(F)F)c3)C(=O)C1C2 (stereo unspecified)
- IC50 (LNCaP): 21.2 µM
- inhibition [1]: inactive
- IC50 (DU-145): 83.2 µM

Structure (SMILES): CCCOc1ccc2c(c1)CN1C(=S)N(c3ccc(C#N)c(C(F)(F)F)c3)C(=O)C1C2 (stereo unspecified)
- IC50 (LNCaP): 11.6 µM
- inhibition [1]: 54%
- IC50 (DU-145): 62.3 µM

Structure (SMILES): CCOc1ccc2c(c1)CN1C(=S)N(c3ccc(C#N)c(C(F)(F)F)c3)C(=O)C1C2 (stereo unspecified)
- IC50 (LNCaP): 22.6 µM
- inhibition [1]: 47.1%
- IC50 (DU-145): 40.9 µM

Structure (SMILES): CCOC(=O)Nc1cc2c(cc1F)CC1C(=O)N(c3ccc(C#N)c(C(F)(F)F)c3)C(=S)N1C2 (stereo unspecified)
- CL/F [2]: 2.43 mL/min/kg
- IC50 (LNCaP): 13.4 µM
- AUC(0-t) [3]: 30000 ng·h/mL
- inhibition [1]: 85.1%
- IC50 (DU-145): > 200 µM
- Tmax [4]: 4 h
- IC50 (Androgen receptor): 7.39 µM
- half-life [5]: 24.7 h
- inhibition [7]: Active
- Cmax [6]: 2290 ng/mL

Structure (SMILES): N#Cc1ccc(N2C(=O)C3Cc4cc(I)c(O)c(I)c4CN3C2=S)cc1C(F)(F)F (stereo unspecified)
- IC50 (LNCaP): 16.3 µM
- inhibition [1]: 27.3%
- IC50 (DU-145): 22.1 µM

Structure (SMILES): N#Cc1ccc(N2C(=O)C3Cc4ccccc4CN3C2=S)cc1C(F)(F)F (stereo unspecified)
- CL/F [2]: 20.5 mL/min/kg
- IC50 (LNCaP): 31.1 µM
- AUC(0-t) [3]: 3860 ng·h/mL
- inhibition [1]: 89%
- IC50 (DU-145): > 200 µM
- Tmax [4]: 2 h
- half-life [5]: 5.13 h
- Cmax [6]: 387 ng/mL

Structure (SMILES): CCOC(=O)CCCOc1c(Br)cc2c(c1Br)CN1C(=S)N(c3ccc(C#N)c(C(F)(F)F)c3)C(=O)C1C2 (stereo unspecified)
- IC50 (LNCaP): 6.3 µM
- inhibition [1]: inactive
- IC50 (DU-145): 21.9 µM

Structure (SMILES): CC(C)COc1ccc2c(c1)CN1C(=S)N(c3ccc(C#N)c(C(F)(F)F)c3)C(=O)C1C2 (stereo unspecified)
- IC50 (LNCaP): 10.6 µM
- inhibition [1]: 61.5%
- IC50 (DU-145): 52.6 µM

Structure (SMILES): CS(=O)(=O)Nc1ccc2c(c1)CN1C(=S)N(c3ccc(C#N)c(C(F)(F)F)c3)C(=O)C1C2 (stereo unspecified)
- IC50 (LNCaP): 31.1 µM
- inhibition [1]: 13.6%
- IC50 (DU-145): > 200 µM

Structure (SMILES): CCOC(=O)Nc1ccc2c(c1)CN1C(=S)N(c3ccc(C#N)c(C(F)(F)F)c3)C(=O)C1C2 (stereo unspecified)
- CL/F [2]: 9.5 mL/min/kg
- IC50 (LNCaP): 6.3 µM
- AUC(0-t) [3]: 7030 ng·h/mL
- inhibition [1]: 45.4%
- IC50 (DU-145): 90.1 µM
- Tmax [4]: 2 h
- half-life [5]: 34.4 h
- Cmax [6]: 641 ng/mL
